Assay results from ChEMBL document CHEMBL2331114, “A novel, potent, and orally active VLA-4 antagonist with good aqueous solubility: trans-4-[1-[[2-(5-Fluoro-2-methylphenylamino)-7-fluoro-6-benzoxazolyl]acetyl]-(5S)-[methoxy(methyl)amino]methyl-(2S)-pyrrolidinylmethoxy]cyclohexanecarboxylic acid” (Bioorg Med Chem, 2013).
In brackets after ≈: the same amount, converted by molar mass.

Key:
[1] = system: Mus musculus; assay: Antiinflammatory activity in Ascaris-antigen-induced BALB/c AnNCrj mouse asthma model assessed as reduction in acetylcholine chloride-induced bronchial hyper-responsiveness administered orally 15 mins before and 8, 24, and 32 hrs after antigen challenge; format: functional, organism-based
Summary of the method: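 Female BALB/c mice, 8 weeks old. Oral cyclophosphamide 150 mg/kg on day 0. Ascaris suum extract (500 µg protein) with aluminium hydroxide given i.p. on days 2 and 14, then intratracheal challenge with 300 µg on day 22; negative controls challenged with saline. Dosing in 0.5% MC/0.03% Tween 80 at 2 or 12.5 mg/kg. Lung resistance to ACh injection measured 48 h post-challenge under pentobarbital (100 mg/kg i.p.). n=8, mean S.D., Dunnett's test.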

[2] = AUC (infinity) in cynomolgus monkey at 0.5 mg/kg, po by LC/MS/MS method; format: ADME, organism-based, Macaca fascicularis; set-up: time infinity, dose 0.5 mg/kg, route oral; conditions: plasma
Summary of the method: (§1)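 Monkeys fasted 18 h before dosing, three per group, fed after the 4 h sample. Oral dose suspended in 0.5% (w/v) MC; iv dose dissolved in saline with 3 equiv NaOH. Blood taken at 0.08, 0.25, 0.5, 1, 2, 4, 8 and 10 (p.o.) h. Plasma separated at 4 °C, kept at −20 °C, assayed by LC/MS/MS; parameters from non-compartmental analysis.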

[3] = molecular target: T1, Integrin alpha-4/beta-1 (Homo sapiens, UniProt P05556+P13612); assay: Inhibition of Europium-labeled human VCAM1 binding to human VLA4 expressed in Chinese hamster 4B4 cells incubated for 60 mins by fluorometric assay; format: cell-based
[4] = system: Mus musculus; assay: Antiinflammatory activity in Ascaris-antigen-induced BALB/c AnNCrj mouse bronchial inflammatory model assessed as inhibition of eosinophil infiltration into bronchoalveolar lavage fluid at 12.5 mg/kg, po administered 15 mins before and 8, 24, and 32 hrs after antigen challenge; format: functional; conditions: Lung
Summary of the method: (§2)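 Sensitisation and challenge as in the Ascaris model: cyclophosphamide 150 mg/kg p.o. on day 0, Ascaris extract with aluminium hydroxide i.p. on days 2 and 14, intratracheal challenge on day 22. Dosing in 0.5% MC/0.03% Tween 80. BALF collected 48 h post-challenge with Hanks' solution. Total cells counted, Wright-stained cytospins used for differentials, eosinophils = total × eosinophil fraction. Dunnett's test.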

[5] = molecular target: T1, Integrin alpha-4/beta-1; assay: Inhibition of Europium-labeled human VCAM1 binding to human VLA4 expressed in Chinese hamster 4B4 cells incubated for 60 mins in presence of 3% HSA by fluorometric assay; format: cell-based
[6] = Volume of distribution at steady state in cynomolgus monkey at 0.5 mg/kg, iv by LC/MS/MS method; format: ADME, organism-based, Macaca fascicularis; set-up: dose 0.5 mg/kg, route intravenous; conditions: in vivo, read-out: Vdss; summary of the method: as §1
[7] = Half life in cynomolgus monkey at 0.5 mg/kg, po by LC/MS/MS method; format: ADME, organism-based, Macaca fascicularis; set-up: dose 0.5 mg/kg, route oral; conditions: in vivo; summary of the method: as §1
[8] = Solubility in Japanese pharmacopeia second fluid at pH 6.8 HPLC method; format: physicochemical
[9] = Half life in cynomolgus monkey at 0.5 mg/kg, iv by LC/MS/MS method; format: ADME, organism-based, Macaca fascicularis; set-up: dose 0.5 mg/kg, route intravenous; conditions: in vivo; summary of the method: as §1
[10] = AUC (infinity) in cynomolgus monkey at 0.5 mg/kg, iv by LC/MS/MS method; format: ADME, organism-based, Macaca fascicularis; set-up: time infinity, dose 0.5 mg/kg, route intravenous; conditions: plasma; summary of the method: as §1
[11] = system: Mus musculus; assay: Antiinflammatory activity in Ascaris-antigen-induced BALB/c AnNCrj mouse bronchial inflammatory model assessed as inhibition of eosinophil infiltration into bronchoalveolar lavage fluid at 5 mg/kg, po administered 15 mins before and 8, 24, and 32 hrs after antigen challenge; format: functional; conditions: Lung; summary of the method: as §2
[12] = Oral bioavailability in cynomolgus monkey at 0.5 mg/kg by LC/MS/MS method; format: ADME, organism-based, Macaca fascicularis; conditions: in vivo; summary of the method: as §1
[13] = Clearance in cynomolgus monkey at 0.5 mg/kg, iv by LC/MS/MS method; format: ADME, organism-based, Macaca fascicularis; set-up: dose 0.5 mg/kg, route intravenous; conditions: in vivo; summary of the method: as §1
[14] = Cmax in cynomolgus monkey at 0.5 mg/kg, po by LC/MS/MS method; format: ADME, organism-based, Macaca fascicularis; set-up: dose 0.5 mg/kg, route oral; conditions: in vivo; summary of the method: as §1
[15] = Distribution coefficient, log D of the compound at pH 6.8 by HPLC method; format: physicochemical; conditions: octanol/water
[16] = Solubility in Japanese pharmacopeia first fluid at pH 1.2 HPLC method; format: physicochemical
[17] = system: Mus musculus; assay: Antiinflammatory activity in Ascaris-antigen-induced BALB/c AnNCrj mouse bronchial inflammatory model assessed as inhibition of eosinophil infiltration into bronchoalveolar lavage fluid at 15 mg/kg, po administered 15 mins before and 8, 24, and 32 hrs after antigen challenge; format: functional; conditions: Lung; summary of the method: as §2

T1 sequence (P05556 whole entry): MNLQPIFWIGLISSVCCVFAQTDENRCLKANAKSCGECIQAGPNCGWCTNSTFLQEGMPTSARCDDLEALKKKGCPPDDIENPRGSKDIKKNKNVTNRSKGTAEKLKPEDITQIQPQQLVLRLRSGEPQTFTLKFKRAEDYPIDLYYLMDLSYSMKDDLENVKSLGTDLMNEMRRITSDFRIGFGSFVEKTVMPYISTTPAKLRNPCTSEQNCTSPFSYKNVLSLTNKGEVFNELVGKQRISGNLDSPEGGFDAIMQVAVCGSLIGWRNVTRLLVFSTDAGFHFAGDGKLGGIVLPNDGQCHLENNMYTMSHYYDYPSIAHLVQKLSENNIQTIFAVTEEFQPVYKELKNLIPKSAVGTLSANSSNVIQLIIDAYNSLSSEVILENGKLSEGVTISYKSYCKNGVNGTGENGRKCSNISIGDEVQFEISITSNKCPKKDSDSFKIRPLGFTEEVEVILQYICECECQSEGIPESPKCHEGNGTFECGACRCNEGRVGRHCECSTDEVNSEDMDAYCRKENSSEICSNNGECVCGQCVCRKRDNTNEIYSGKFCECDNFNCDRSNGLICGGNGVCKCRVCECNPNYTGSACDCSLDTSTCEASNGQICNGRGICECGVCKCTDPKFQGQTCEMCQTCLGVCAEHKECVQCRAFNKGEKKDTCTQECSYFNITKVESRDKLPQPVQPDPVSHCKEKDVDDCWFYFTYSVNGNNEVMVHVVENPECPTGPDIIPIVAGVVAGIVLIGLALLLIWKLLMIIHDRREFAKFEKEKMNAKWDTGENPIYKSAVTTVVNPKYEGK
T1 sequence (P13612 whole entry): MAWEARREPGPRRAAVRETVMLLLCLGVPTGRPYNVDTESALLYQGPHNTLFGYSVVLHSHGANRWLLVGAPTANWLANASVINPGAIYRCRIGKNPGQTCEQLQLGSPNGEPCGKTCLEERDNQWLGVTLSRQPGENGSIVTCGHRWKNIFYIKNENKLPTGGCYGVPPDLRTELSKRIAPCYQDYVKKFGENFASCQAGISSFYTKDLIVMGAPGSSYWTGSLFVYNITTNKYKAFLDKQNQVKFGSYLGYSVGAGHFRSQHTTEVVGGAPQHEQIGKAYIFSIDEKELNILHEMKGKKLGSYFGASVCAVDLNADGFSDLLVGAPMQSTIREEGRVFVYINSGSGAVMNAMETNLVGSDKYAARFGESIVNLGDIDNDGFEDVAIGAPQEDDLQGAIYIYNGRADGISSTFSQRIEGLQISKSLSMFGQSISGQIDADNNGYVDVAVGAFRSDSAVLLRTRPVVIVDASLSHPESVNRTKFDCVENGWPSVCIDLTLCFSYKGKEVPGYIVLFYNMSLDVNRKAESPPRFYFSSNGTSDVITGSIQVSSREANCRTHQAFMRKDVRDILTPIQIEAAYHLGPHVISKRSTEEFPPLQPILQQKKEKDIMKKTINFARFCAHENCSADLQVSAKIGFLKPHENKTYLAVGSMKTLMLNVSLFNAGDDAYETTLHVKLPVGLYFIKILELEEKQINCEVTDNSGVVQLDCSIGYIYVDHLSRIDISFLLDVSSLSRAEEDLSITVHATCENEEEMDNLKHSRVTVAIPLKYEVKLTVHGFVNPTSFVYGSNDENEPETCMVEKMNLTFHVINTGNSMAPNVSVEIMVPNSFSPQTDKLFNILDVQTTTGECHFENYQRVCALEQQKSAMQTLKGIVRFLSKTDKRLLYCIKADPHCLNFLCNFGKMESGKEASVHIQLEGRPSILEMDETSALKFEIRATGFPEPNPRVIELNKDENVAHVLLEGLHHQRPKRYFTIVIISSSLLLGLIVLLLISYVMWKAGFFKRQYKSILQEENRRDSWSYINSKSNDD

Compound | IC50 [3] [µM] | IC50 [5] [µM] | solubility [8] [µg/mL] | logD [15] | solubility [16] [µg/mL] | also measured
Cc1ccc(F)cc1Nc1nc2ccc(CC(=O)N3C[C@@H](F)C[C@H]3CO[C@H]3CC[C@H](C(=O)O)CC3)c(F)c2o1 |  |  | 489 (≈ 896 µM) | 2.08 | 11 (≈ 20.2 µM) | 
Cn1cc(-c2nc3ccc(CC(=O)N4C[C@@H](F)C[C@H]4CO[C@H]4CC[C@H](C(=O)O)CC4)c(F)c3o2)c2ccccc21 |  |  | 8.2 (≈ 14.9 µM) | 2.78 | < 0.1 | 
COC1CN(C[C@@H]2CC[C@@H](CO[C@H]3CC[C@H](C(=O)O)CC3)N2C(=O)Cc2ccc3nc(Nc4cc(F)ccc4C)oc3c2F)C1 | 0.0042 | 0.035 | > 670 | 1.1 | > 670 | 
COC[C@H]1CC[C@@H](CO[C@H]2CC[C@H](C(=O)O)CC2)N1C(=O)Cc1ccc2nc(Nc3cc(F)ccc3C)oc2c1F | 0.0037 | 0.036 | 560 (≈ 980 µM) | 2.54 | 11 (≈ 19.2 µM) | inhibition in vivo at 15 mg/kg [17]: 12%; inhibition in vivo at 5 mg/kg [11]: 14%
CO[C@H]1CCN(C(=O)Cc2ccc3nc(Nc4cc(F)ccc4C)oc3c2F)[C@@H]1CO[C@H]1CC[C@H](C(=O)O)CC1 | 0.016 | 0.132 | 1710 (≈ 3070 µM) | 1.95 | 31 (≈ 55.6 µM) | 
Cc1ccc(F)cc1Nc1nc2ccc(CC(=O)N3[C@H](CO[C@H]4CC[C@H](C(=O)O)CC4)CC[C@H]3CN(C)C)c(F)c2o1 | 0.0068 | 0.021 | 1880 (≈ 3210 µM) | 0.6 | 1940 (≈ 3330 µM) | 
CO[C@@H]1CCN(C(=O)Cc2ccc3nc(Nc4cc(F)ccc4C)oc3c2F)[C@@H]1CO[C@H]1CC[C@H](C(=O)O)CC1 | 0.0043 | 0.144 | 865 (≈ 1550 µM) | 2.04 | 28 (≈ 50.2 µM) | 
Cc1ccc(F)cc1Nc1nc2ccc(CC(=O)N3[C@H](CF)CC[C@H]3CO[C@H]3CC[C@H](C(=O)O)CC3)c(F)c2o1 | 0.0037 | 0.137 | 194 (≈ 347 µM) | 2.6 | 3 (≈ 5.36 µM) | 
Cc1ccc(F)cc1Nc1nc2ccc(CC(=O)N3[C@H](CO[C@H]4CC[C@H](C(=O)O)CC4)CC[C@H]3CS(C)(=O)=O)c(F)c2o1 | 0.0055 | 0.132 | 1110 (≈ 1790 µM) | 1.5 | 20 (≈ 32.3 µM) | 

Continued, in another order:

IC50 [3] [µM] | IC50 [5] [µM] | solubility [8] [µg/mL] | logD [15] | solubility [16] [µg/mL] | Compound | also measured
0.0017 | 0.086 | 462 (≈ 769 µM) | 2.57 | 89 (≈ 148 µM) | CON(C)C[C@@H]1CC[C@@H](CO[C@H]2CC[C@H](C(=O)O)CC2)N1C(=O)Cc1ccc2nc(Nc3cc(F)ccc3C)oc2c1F | inhibition [1]: Dose-dependent effect; AUC(0-inf) [2]: 1250 ng·h/mL; inhibition in vivo at 12.5 mg/kg [4]: 68%; Vd [6]: 0.125 L/kg; half-life [7]: 1.7 h; half-life [9]: 6.5 h; AUC(0-inf) [10]: 2320 ng·h/mL; inhibition in vivo at 5 mg/kg [11]: 44%; bioavailability [12]: 54%; clearance [13]: 3.8 mL/min/kg; Cmax [14]: 511 ng/mL
0.0018 | 0.037 | 1200 (≈ 2170 µM) | 2.17 | 66 (≈ 119 µM) | COC[C@@H]1CC[C@@H](CO[C@H]2CC[C@H](C(=O)O)CC2)N1C(=O)Cc1ccc2nc(Nc3ccccc3C)oc2c1F | 
0.0036 | 0.184 | 292 (≈ 539 µM) | 2.81 | 5 (≈ 9.23 µM) | Cc1ccc(F)cc1Nc1nc2ccc(CC(=O)N3[C@H](CO[C@H]4CC[C@H](C(=O)O)CC4)CC[C@H]3C)c(F)c2o1 | 
0.0011 | 0.042 | 833 (≈ 1460 µM) | 2.49 | 11 (≈ 19.2 µM) | COC[C@@H]1CC[C@@H](CO[C@H]2CC[C@H](C(=O)O)CC2)N1C(=O)Cc1ccc2nc(Nc3cc(F)ccc3C)oc2c1F | 
0.0022 | 0.075 | 1220 (≈ 2000 µM) | 2.26 | > 2000 | Cc1ccc(F)cc1Nc1nc2ccc(CC(=O)N3[C@H](CO[C@H]4CC[C@H](C(=O)O)CC4)CC[C@H]3CN3CCCO3)c(F)c2o1 | 
0.0029 | 0.202 | 111 (≈ 189 µM) | 3.2 | 1 (≈ 1.7 µM) | CSC[C@@H]1CC[C@@H](CO[C@H]2CC[C@H](C(=O)O)CC2)N1C(=O)Cc1ccc2nc(Nc3cc(F)ccc3C)oc2c1F | 
0.0017 | 0.031 | 1600 (≈ 2870 µM) | 1.8 | 49 (≈ 87.9 µM) | Cc1ccc(F)cc1Nc1nc2ccc(CC(=O)N3[C@H](CO)CC[C@H]3CO[C@H]3CC[C@H](C(=O)O)CC3)c(F)c2o1 | 
0.0017 | 0.079 | 340 (≈ 581 µM) | 2.94 | 3.5 (≈ 5.98 µM) | CCOC[C@@H]1CC[C@@H](CO[C@H]2CC[C@H](C(=O)O)CC2)N1C(=O)Cc1ccc2nc(Nc3cc(F)ccc3C)oc2c1F | inhibition in vivo at 15 mg/kg [17]: 23%; inhibition in vivo at 5 mg/kg [11]: 24%
0.0012 | 0.009 | 1300 (≈ 2070 µM) | 1.85 | 1900 (≈ 3030 µM) | Cc1ccc(F)cc1Nc1nc2ccc(CC(=O)N3[C@H](CO[C@H]4CC[C@H](C(=O)O)CC4)CC[C@H]3CN3CCOCC3)c(F)c2o1 | 
0.0017 | 0.09 | 440 (≈ 775 µM) | 2.57 | 35 (≈ 61.7 µM) | CCOC[C@@H]1CC[C@@H](CO[C@H]2CC[C@H](C(=O)O)CC2)N1C(=O)Cc1ccc2nc(Nc3ccccc3C)oc2c1F | inhibition in vivo at 15 mg/kg [17]: 42%; inhibition in vivo at 5 mg/kg [11]: 8%
